Experimental data from publication PMC10165662 (Bioorganic & medicinal chemistry letters, 2023).
“Also recorded” adds a separate entry of the source. Peptide text beside a SMILES is read from it. * marks the point of attachment. AMC = Cc1cc(=O)oc2cc(N*)ccc12

Biological target: 20S proteasome (sCP), β5 subunit (Homo sapiens, UniProt P28074)
Type: biochemical
Conditions: Figures 2C and 4B
In short: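 Purified human constitutive 20S proteasome (5 nM) incubated with LLVY-conjugated test substrate (10 μM in aminocoumarin time course) up to 4 h at 37 °C. Free LLVY [M+H] EIC quantified by single-quadrupole LC-MS against a purified LLVY standard curve (20–1250 pmol; LOQ 20 pmol), giving % cleaved. Reference fluorogenic substrates included each replicate; triplicates; one-way ANOVA.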

Cc1cc(=O)oc2cc(NC(=O)[C@H](Cc3ccc(O)cc3)NC(=O)[C@@H](NC(=O)[C@H](CC(C)C)NC(=O)[C@@H](N)CC(C)C)C(C)C)ccc12 [LLVY-AMC] (H-LLVY-{AMC})
Rate of hydrolysis by the sCP in time-dependent MS analysis (in words): hydrolyzed by the sCP faster than TAS-1; also recorded: faster rate than the molecule with 6-aminocoumarin
